Laboratory results: ChEMBL document CHEMBL6134766, “Design, synthesis, and evaluation of benzhydrylpiperazine-based novel dual COX-2/5-LOX inhibitors with anti-inflammatory and anti-cancer activity” (RSC Med Chem, 2025)
Calls of active or inactive are those of the source. The calls are words filed in the database; no cut-off is given here.

Key:
[1] = test system: Drosophila; test: Toxicity in wild-type Drosophila assessed as reduction in eclosion rate at 100 uM, po via food to female and male flies and measured in F1 generation flies after 15 days; format: organism-based; parameters: scale not given: the % may be the effect or the level left; conditions: in vivo, 360 h, time 15 day
Outline: (§1)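 Ten virgin female and male Oregon R+ flies crossed on food containing compound (1, 10, 50, 100 or 200 μM), held at 24 ± 1 °C; F1 generation followed 15 days; percent eclosion versus untreated controls; Dunnett's multiple comparisons.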

[2] = Acute toxicity in female Wistar rat assessed as animal mortality up to 500 mg/kg, po measured for 14 days; format: organism-based; conditions: in vivo, 336 h, time 14 day
Outline: (§2)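 Followed OECD 423 guideline in healthy female Wistar rats weighing 200–250 g. Animals were housed at 25 ± 2 °C and 45–60% RH on a 12 h light/dark cycle, with free access to water and food.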

[3] = AUC (0 to 24 hrs) in male Wistar rat at 10 mg/kg, po measured up to 24 hrs by HPLC analysis; format: ADME, organism-based; conditions: in vivo
Outline: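 Healthy male Wistar rats (200–250 g, n = 5), fasted overnight, given a single oral dose of 10 mg kg−1 in 0.3% sodium CMC. Blood collected under anaesthesia at 0, 0.5, 1, 2, 4, 8, 16 and 24 h into heparinized tubes. Plasma extracted with MeOH and analysed by HPLC (MeOH:H2O 85:15, detection at 254 nm) against a standard calibration curve. Parameters from a non-compartmental extravascular model.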

[4] = Toxicity in fasting Wistar rat assessed as ulceration at 10 mg/kg, po via gavage treated for 3 days consecutively by H and E staining based analysis (reference value: 0 %); format: organism-based; conditions: in vivo, 72 h, time 3 day
Outline: (§3)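 Fasted rats, n = 6/group, gavaged once daily for 3 days in 0.3% Na CMC (vehicle control 0.3% CMC); killed under anaesthesia 6 h after day-3 dose; stomachs saline-washed, mucosa examined with hand lens; ulcer score, index and % ulceration by reported scoring; some stomachs formalin-fixed, H&E stained.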

[5] = Toxicity in fasting Wistar rat assessed as ulcer score at 5 mg/kg, po via gavage treated for 3 days consecutively by H and E staining based analysis (reference value: 0); format: organism-based; conditions: in vivo, 72 h, time 3 day; outline: as §3
[6] = test system: Drosophila; test: Anti-cancer activity in Drosophila harboring UAS-Ras V12 mutant assessed as improvement in early pupal survivability at 10 to 50 uM, po; format: functional, organism-based; conditions: dose 10-50 µM
Outline: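 UAS-RasV12 glial glioblastoma model (repo-GAL4/UAS-RasV12) in Drosophila, with Oregon R+ wild-type flies as control. Flies reared at 24 ± 1 °C on standard corn food containing compound at 10 or 50 μM. Percent of animals at each developmental stage (third instar larva, pupa) scored. Significance by Tukey's multiple comparisons test.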

[7] = test system: Rattus norvegicus; test: Anti-inflammatory activity in arachidonic acid-induced paw edema Wistar rat model assessed as swelling thickness of paw at 5 mg/kg, po measured after 1 hr by digital vernier caliper (reference value: 6.51 +/- 0.37 millimeter); format: functional
[8] = test system: Drosophila; test: Toxicity in wild-type Drosophila assessed as eclosion rate at 10 uM, po via food to female and male flies and measured in F1 generation flies after 15 days; format: organism-based; conditions: in vivo, 360 h, time 15 day; outline: as §1
[9] = test system: Rattus norvegicus; test: Anti-inflammatory activity in arachidonic acid-induced paw edema Wistar rat model assessed as protection against swelling thickness of paw at 20 mg/kg, po measured after 1 hr by digital vernier caliper (reference value: 0 %); format: functional
[10] = test system: Rattus norvegicus; test: Anti-inflammatory activity in carrageenan-induced paw edema Wistar rat model assessed as decrease in IL-6 level in paw tissue at 5 to 20 mg/kg, po measured for 6 hrs by ELISA; format: functional, organism-based; conditions: dose 5-20 mg/kg
Outline: (§4)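 Paw tissue taken from carrageenan-edema rats dosed orally at 5, 10 or 20 mg kg−1. Tissue rinsed in PBS pH 7.4, minced, homogenized, filtered and centrifuged at 2000 rpm for 20 min at 4 °C. Supernatant assayed by ELISA for PGE2, IL-6, TNF-α and IL-10. Data as mean ± SD.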

[11] = MRT in male Wistar rat at 10 mg/kg, po measured up to 24 hrs by HPLC analysis; format: ADME, organism-based; conditions: in vivo
Outline: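 Overnight-fasted male Wistar rats, 200–250 g, single 10 mg kg−1 p.o. in 0.3% sodium CMC; blood at 0, 0.5, 1, 2, 4, 8, 16, 24 h into heparin tubes; plasma MeOH-extracted, HPLC (MeOH:H2O 85:15, 254 nm) against calibration curve; extravascular non-compartmental analysis; mean ± SD (n = 3).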

[12] = test system: Rattus norvegicus; test: Analgesic activity in acetic acid-induced pain Wistar rat model assessed as number of writhing at 20 mg/kg, po pretreated for 30 mins followed by acetic acid treatment measured for 30 mins by writhing test (reference value: 40.33 +/- 3.01); format: functional; conditions: 0.5 h
[13] = Toxicity in fasting Wistar rat assessed as ulceration at 20 mg/kg, po via gavage treated for 3 days consecutively by H and E staining based analysis (reference value: 0 %); format: organism-based; conditions: in vivo, 72 h, time 3 day; outline: as §3
[14] = test system: Rattus norvegicus; test: Anti-inflammatory activity in carrageenan-induced paw edema Wistar rat model assessed as swelling thickness of paw at 10 mg/kg, po measured after 1 hr by digital vernier caliper (reference value: 8.47 +/- 0.25 millimeter); format: functional
[15] = test system: Rattus norvegicus; test: Anti-inflammatory activity in carrageenan-induced paw edema Wistar rat model assessed as increase in IL-10 level in paw tissue at 5 to 20 mg/kg, po measured for 6 hrs by ELISA; format: functional, organism-based; conditions: dose 5-20 mg/kg; outline: as §4
[16] = Toxicity in Wistar rat assessed as change in serum urea level at 20 mg/kg, po; format: organism-based; conditions: in vivo
Outline: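 Rats dosed orally in 0.3% Na CMC; retro-orbital blood clotted at room temperature, serum separated at 2000 rpm, 20 min, 4 °C; ALT, AST, creatinine and urea by commercial kits; n = 6 per group, mean ± SD; Tukey test after repeated-measures one-way ANOVA.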

[17] = Acute toxicity in female Wistar rat assessed as detrimental effects up to 500 mg/kg, po measured for 14 days; format: organism-based; conditions: in vivo, 336 h, time 14 day; outline: as §2
[18] = test system: Gastric mucosa; test: Antioxidant activity in gastric mucosal tissue in Wistar rat assessed as increase in SOD level at 20 mg/kg, po; format: functional, organism-based
Outline: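 Gastric tissue from fasted rats (dosed orally once daily for 3 days in 0.3% Na CMC) homogenized in cold PBS pH 7.4, centrifuged 1000 rpm, 10 min, 4 °C; protein by Bradford; SOD measured in supernatant per reported procedure.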

[19] = test system: Gastric mucosa; test: Antioxidant activity in gastric mucosal tissue in Wistar rat assessed as increase in GSH level at 20 mg/kg, po; format: functional, organism-based
Outline: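 Fasted rats (n = 6/group) gavaged once daily for 3 days in 0.3% Na CMC and sacrificed 6 h after the final dose. Randomly chosen stomachs homogenized in cold PBS pH 7.4 and centrifuged at 1000 rpm for 10 min at 4 °C. Supernatant protein measured by Bradford assay; GSH and nitrate then measured by reported methods.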

[20] = test system: Rattus norvegicus; test: Anti-inflammatory activity in carrageenan-induced paw edema Wistar rat model assessed as decrease in TNF-alpha level in paw tissue at 5 to 20 mg/kg, po measured for 6 hrs by ELISA; format: functional, organism-based; conditions: dose 5-20 mg/kg; outline: as §4
[21] = test system: Rattus norvegicus; test: Anti-inflammatory activity in carrageenan-induced paw edema Wistar rat model assessed as swelling thickness of paw at 20 mg/kg, po measured after 6 hrs by digital vernier caliper (reference value: 8.33 +/- 0.42 millimeter); format: functional

SMILES	Activity [2]	Activity [4]	Activity [5]	Activity [7]	Activity [9]	Activity [10]	Activity [12]	Activity [13]	Activity [14]	Activity [15]	Activity [16]	Activity [17]	Activity [18]	Activity [19]	Activity [20]	Activity [21]	also measured
Clc1ccc(-c2nnc(CN3CCN(C(c4ccccc4)c4ccc(Cl)cc4)CC3)o2)cc1 (configuration not stated)	Non-toxic	1.38%	0	2.86 mm	70.21%	Active	17.83	1.25%	5.15 mm	Active	Non-toxic	Non-toxic	Active	Active	Active	3.41 mm	Activity [1]: 41%; AUC [3]: 32.06 µg/mL/h; Activity [6]: Active; Activity [8]: ~ 84%; MRT [11]: 3.42 h
O=[N+]([O-])c1ccc(-c2nnc(CN3CCN(C(c4ccccc4)c4ccc(Cl)cc4)CC3)o2)cc1 (configuration not stated)	Non-toxic	4.85%	0.01	2.92 mm	64.36%	Active	20.33	4.86%	5.32 mm	Active	Non-toxic	Non-toxic	Active	Active	Active	3.91 mm	
